# Marks after values point to notes of the source that are not given here.
# Tests used:
# [1] = Biodistribution of [11C]-radiotracers in rat brain; assay type: in vivo; settings: mean (n = 5) ± SD
# How it was run: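 Conscious restrained rats (n = 5/time point) received 30–60 MBq [11C]-radiotracer (70–170 GBq/μmol; 0.3–0.8 nmol) iv by tail vein in buffered saline with 0.5% Tween 80. After decapitation, brain regions were excised, blotted, weighed, gamma-counted and decay-corrected against injected-dose standards. SUV = %ID/g […] body weight (kg). Blocking groups got an FAAH inhibitor (2 mg/kg ip, saline/Tween 80) or vehicle 30 min before. Student's t test.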
# FAAH = target: T1, FAAH (Rattus norvegicus, UniProt P97612); assay: Irreversible binding of [11C]-radiotracers to FAAH in rat brain parenchyma; assay type: in vivo
# T1 sequence (P97612 1-579): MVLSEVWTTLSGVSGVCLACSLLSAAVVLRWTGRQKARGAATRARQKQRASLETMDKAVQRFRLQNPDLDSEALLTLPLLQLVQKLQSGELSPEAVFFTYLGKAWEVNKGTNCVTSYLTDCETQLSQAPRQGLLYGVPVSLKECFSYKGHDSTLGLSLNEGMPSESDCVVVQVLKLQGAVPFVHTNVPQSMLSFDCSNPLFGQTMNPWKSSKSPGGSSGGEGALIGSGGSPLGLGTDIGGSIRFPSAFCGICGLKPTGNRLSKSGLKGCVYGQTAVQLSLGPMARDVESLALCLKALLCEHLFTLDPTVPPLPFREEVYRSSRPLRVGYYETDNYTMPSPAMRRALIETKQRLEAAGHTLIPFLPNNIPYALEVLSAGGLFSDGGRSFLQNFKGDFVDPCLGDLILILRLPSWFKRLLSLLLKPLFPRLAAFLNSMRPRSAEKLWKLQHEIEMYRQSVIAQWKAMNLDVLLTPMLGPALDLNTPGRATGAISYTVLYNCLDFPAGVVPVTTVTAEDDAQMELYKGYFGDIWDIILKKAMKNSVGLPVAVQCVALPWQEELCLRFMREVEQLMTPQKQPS
structure (smiles),measurement,setting,value
"O=C(NC1CCCCC1)Oc1cc(O)cc(-c2ccccc2)c1 [[^11C]1, [^11C-carbonyl]N-cyclohexyl-5-hydroxy[1,1′-biphenyl]-3-ylcarbamic acid ester]","Regional brain uptake, cortex (2 min)",[1]; 2 min post iv injection,2.40 ± 0.18 SUV
same,"Regional brain uptake, hypothalamus (2 min)",[1]; 2 min post iv injection,1.61 ± 0.23 SUV
same,"Regional brain uptake, cortex (40 min)",[1]; 40 min post iv injection,2.49 ± 0.25 SUV
same,"Regional brain uptake, hypothalamus (40 min)",[1]; 40 min post iv injection,1.14 ± 0.13 SUV
same,"Regional brain uptake, cortex (40 min, blocked)","[1]; 40 min post iv injection, pretreated with compound 2 (2 mg/kg, ip)",0.36 ± 0.04 ^b SUV
same,% bound (irreversibly) at 60 min postinjection,FAAH,about 90%
